As usually defined, the inhibition in vivo is the relative decrease from the control value, in per cent. The term Inhibition denotes how much of the control response was suppressed. The term IC50 denotes the concentration that inhibits the measured activity by half. The term inhibition denotes the relative decrease from the control value, in per cent.

The test system of data set [1] is Rattus norvegicus. As to the kind of experiment: Gastrointestinal toxicity in rat at 84 umol/kg, sc. It counts as organism-based. The conditions noted are these: in vivo. In outline: (§1)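 Female rats dosed sc once daily for four days. Mortality, perforating GI ulcer incidence, melena defecation and body weight loss recorded 24 h after last dose.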
Data set [2] concerns Radical scavenging activity. As to the kind of experiment: DPPH radical scavenging activity at 0.1 mM. In kind it is functional. In outline: (§2)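 Radical scavenging measured as % interaction with stable free radical DPPH (0.2 mM) after 30 min incubation, compounds at 0.2, 0.1 and 0.05 mM.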
The subject of data set [3] is Rattus norvegicus. As to the kind of experiment: Anti-inflammatory activity against paw edema induced by carrageenan in fischer rat at 300 umol/kg, ip. In kind it is functional. The procedure, abridged: (§3)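 Carrageenan paw edema in rats; compounds given ip at 300 µmol/kg. Read-out % paw weight increase versus controls, converted to % edema inhibition; mean of 4-9 rats from two independent experiments, Student's t test.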

Data set [4] concerns Radical scavenging activity. The data set can be described thus: DPPH radical scavenging activity at 0.2 mM. It counts as functional. The procedure, abridged:
as §2
(In general: Loss of DPPH colour is used to gauge radical scavenging.)

Data set [5] deals with Radical scavenging activity. As to the kind of experiment: DPPH radical scavenging activity at 0.05 mM. In kind it is functional. In outline:
as §2

The test system of data set [6] is Rattus norvegicus. As to the kind of experiment: Increase in paw weight in Fischer rats at 300 umol/kg, ip. It counts as functional. The procedure, abridged: as §3
The subject of data set [7] is Rattus norvegicus. The data set can be described thus: Inhibition of arthritis in rat at 300-600 umol/kg, id. It counts as functional. The procedure, abridged:
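Arthritis induced in rats by id injection of complete Freund's adjuvant; compounds dosed 300-600 µmol/kg for 14 days, arthritic score assessed day 15 post adjuvant, % inhibition versus controls; mean of 4-6 rats, Student's t test.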

Data set [8] deals with Rattus norvegicus. The data set can be described thus: Gastrointestinal toxicity in rat at 1350 umol/kg, sc. In kind it is organism-based. The conditions noted are these: in vivo. In outline:
as §1

The subject of data set [9] is Radical scavenging activity. The data set can be described thus: Inhibition of lipid peroxidation of rat hepatic microsomal membrane lipids. It counts as functional, Liver.
In data set [10] the target is T1, Seed linoleate 13S-lipoxygenase-1 (Glycine max, UniProt P08170).
T1 sequence (P08170 whole entry): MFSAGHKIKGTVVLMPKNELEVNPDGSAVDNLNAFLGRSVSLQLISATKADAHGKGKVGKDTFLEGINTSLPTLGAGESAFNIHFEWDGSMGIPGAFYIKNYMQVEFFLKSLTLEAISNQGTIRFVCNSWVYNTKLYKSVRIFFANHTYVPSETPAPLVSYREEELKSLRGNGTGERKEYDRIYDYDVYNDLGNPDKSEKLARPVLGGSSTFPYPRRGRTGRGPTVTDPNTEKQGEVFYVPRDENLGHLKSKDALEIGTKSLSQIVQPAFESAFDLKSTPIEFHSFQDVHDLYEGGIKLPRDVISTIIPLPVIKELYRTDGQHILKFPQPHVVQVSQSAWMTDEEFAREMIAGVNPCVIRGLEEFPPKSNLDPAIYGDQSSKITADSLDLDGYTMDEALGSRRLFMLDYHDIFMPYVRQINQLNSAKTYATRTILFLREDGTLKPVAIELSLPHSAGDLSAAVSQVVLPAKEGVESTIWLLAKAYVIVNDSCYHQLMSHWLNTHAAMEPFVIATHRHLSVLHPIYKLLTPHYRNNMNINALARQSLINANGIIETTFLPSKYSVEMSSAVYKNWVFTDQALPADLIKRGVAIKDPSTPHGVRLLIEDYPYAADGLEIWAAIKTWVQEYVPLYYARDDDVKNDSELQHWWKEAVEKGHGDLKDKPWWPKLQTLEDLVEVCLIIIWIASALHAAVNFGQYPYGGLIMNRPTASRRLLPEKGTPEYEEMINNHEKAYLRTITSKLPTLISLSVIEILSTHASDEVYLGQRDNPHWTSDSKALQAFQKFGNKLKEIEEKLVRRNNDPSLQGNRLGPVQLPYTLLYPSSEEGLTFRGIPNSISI
The data set can be described thus: Inhibition of soybean lipoxygenase. In kind it is functional. In outline: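 Soybean lipoxygenase, 220 U/ml, with sodium linoleate (100 μM) substrate, pH 9, 28 °C, 5 min; IC50 determined.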

In data set [11] the test system is Rattus norvegicus. As to the kind of experiment: Decrease in total cholesterol level in rat at 200 umol/kg, ip. Also noted: scale not given: the % may be the effect or the level left. To be noted: route intraperitoneal.
Data set [12] deals with Rattus norvegicus. The data set can be described thus: Decrease in LDL cholesterol level in rat at 200 umol/kg, ip. Also noted: scale not given: the % may be the effect or the level left. To be noted: route intraperitoneal.
The subject of data set [13] is Rattus norvegicus. The data set can be described thus: Decrease in triglyceride level in rat at 200 umol/kg, ip. On the set-up: scale not given: the % may be the effect or the level left. The conditions noted are these: route intraperitoneal.
Data set [14] concerns Rattus norvegicus. The data set can be described thus: Decrease in triglyceride level in rat at 56 umol/kg, ip. The conditions noted are these: route intraperitoneal. Also noted: scale not given: the % may be the effect or the level left.
In data set [15] the test system is Rattus norvegicus. As to the kind of experiment: Decrease in LDL cholesterol level in rat at 56 umol/kg, ip. The conditions noted are these: route intraperitoneal. On the set-up: scale not given: the % may be the effect or the level left.
Data set [16] concerns Rattus norvegicus. As to the kind of experiment: Decrease in total cholesterol level in rat at 56 umol/kg, ip. On the set-up: scale not given: the % may be the effect or the level left. The conditions noted are these: route intraperitoneal.
For data set [17], the system named is Radical scavenging activity. As to the kind of experiment: Inhibition of lipid peroxidation of rat hepatic microsomal membrane lipids at 1 mM. The conditions noted are these: Liver.

Activity calls are given as the source filed them. No cut-off for these calls is given here.

In the case of `COc1ccc2c(c1)c(CC(=O)N1CCCC1C(=O)NCCS)c(C)n2C(=O)c1ccc(Cl)cc1` (stereo unspecified), the results for the Activity entry in the data set with Rattus norvegicus [1] and in the data set with Rattus norvegicus [6] were “Non-toxic” and 48.5%, respectively. Moreover, the result in data set [2], in data set [4] and in data set [5] was inactive. In the data set with Rattus norvegicus [3], the inhibition in vivo at 300 µmol/kg worked out at 17%. Further, the Inhibition in the data set with Rattus norvegicus [7] worked out at 50.8%.
Regarding `COc1ccc2cc([C@H](C)C(=O)O)ccc2c1` [NAPROXEN], the inhibition in vivo at 300 µmol/kg with Rattus norvegicus [3] stood at 51%. For the same molecule, the Activity entry in the data set with Rattus norvegicus [8] is “Toxic”; with Rattus norvegicus [6] it was 28.7%.
For `CCOC(=O)C(CS)NC(=O)C1CCCN1C(=O)Cc1c(C)n(C(=O)c2ccc(Cl)cc2)c2ccc(OC)cc12` (stereo unspecified), the IC50 was 390 µM in data set [9] and 200 µM in data set [10]. The Activity in the data set with Rattus norvegicus [11] is 78%; with Rattus norvegicus [1], “Non-toxic”; in [2], 44.2%; in data set [4], 69.7%; in data set [5] it was 31.1%; in the data set on Rattus norvegicus [12], 48.4%. The figures for the Activity in the data set on Rattus norvegicus [13] and in the data set on Rattus norvegicus [6] were 55.7% and 50.1%, respectively. This molecule gave an inhibition in vivo at 300 µmol/kg in the data set on Rattus norvegicus [3] of 14.3%. This molecule showed an Inhibition in the data set with Rattus norvegicus [7] of 77.4%.
In turn, `CCOC(=O)C(CS)NC(=O)C1CCCCN1C(=O)C(C)c1ccc2cc(OC)ccc2c1` (stereo unspecified) displayed an IC50 in data set [9] of 122 µM. Also, the Activity in [2] was found to be 46%; in data set [4], 76.7%; in data set [5], 23.5%; in the data set with Rattus norvegicus [14] it was 21.3%; in the data set with Rattus norvegicus [15], 52%; in the data set with Rattus norvegicus [6], 34.9%. In addition, the Activity in the data set with Rattus norvegicus [16] amounted to 40%. The same molecule came in with an inhibition in vivo at 300 µmol/kg in the data set on Rattus norvegicus [3] of 50.7%.
As for `COc1ccc2cc(C(C)C(=O)N3CCCC3C(=O)NCCS)ccc2c1` (stereo unspecified), half-maximal inhibition in data set [10] (IC50) was put at 35 µM. Besides, the Activity in data set [2] was 56.3%; in [4], 78.9%; in data set [5] it was 28.8%; with Rattus norvegicus [8], “Non-toxic”; in the data set with Rattus norvegicus [6], 42.9%. For the same molecule, in the data set with Rattus norvegicus [3], the inhibition in vivo at 300 µmol/kg was found to be 26.7%. In addition, in the data set on Rattus norvegicus [7], the Inhibition came to 51.6%.
Turning to `COc1ccc2c(c1)c(CC(=O)O)c(C)n2C(=O)c1ccc(Cl)cc1` [INDOMETHACIN], the Activity entry in the data set with Rattus norvegicus [1] is “Toxic”; in the data set with Rattus norvegicus [6] it was 27%. The molecule further gave an inhibition in vivo at 300 µmol/kg in the data set with Rattus norvegicus [3] of 53.9%.
On to `CCOC(=O)C(CS)NC(=O)C1CCCN1C(=O)C(C)c1ccc2cc(OC)ccc2c1` (stereo unspecified), for which the results for the IC50 in data set [9] and in [10] were 320 µM and 48 µM, respectively. The Activity was 61.9% in [2]; 86.3% in data set [4]; 32.1% in data set [5]; 68.7% with Rattus norvegicus [14]; “Non-toxic” in the data set with Rattus norvegicus [8]; 55% with Rattus norvegicus [15]. The figures for the Activity in the data set with Rattus norvegicus [6] and in the data set with Rattus norvegicus [16] were 44.6% and 58%, respectively. For the same molecule, the inhibition in vivo at 300 µmol/kg in the data set with Rattus norvegicus [3] turned out to be 23.7%. In the data set with Rattus norvegicus [7], this molecule came in with an Inhibition of 100%.
`CCOC(=O)[C@@H](N)CS` yielded an inhibition in [17] of 49%.
As for `COc1ccc2cc(C(C)C(=O)N3CC(O)CC3C(=O)NCCS)ccc2c1` (stereo unspecified), the Activity in data set [2] came out at 36.5%; in [4] it was 56.2%; in data set [5], 21.3%; in the data set on Rattus norvegicus [6], 44.4%. Further, the inhibition in vivo at 300 µmol/kg with Rattus norvegicus [3] was 24.1%.
In data set [17], `NCCS` returned an inhibition of 37%.

These data come from ChEMBL document CHEMBL1149466, “Synthesis and pharmacochemical study of novel polyfunctional molecules combining anti-inflammatory, antioxidant, and hypocholesterolemic properties” (Bioorg Med Chem Lett, 2006).
